ChEMBL document CHEMBL1649128, “SC29EK, a peptide fusion inhibitor with enhanced alpha-helicity, inhibits replication of human immunodeficiency virus type 1 mutants resistant to enfuvirtide” (Antimicrob Agents Chemother, 2009)
Active and inactive are the calls of the source. No cut-off for these calls is given here. Non-standard residues stand in square brackets, D forms with d. Nle = CCCC[C@H](N)C(=O)O

Columns and labels:
[1] = test system: Human immunodeficiency virus 1; test: (§1) Antiviral activity against enfuvirtide-resistant Human immunodeficiency virus 1 NL4-3 harboring gp41 D36G/I37K/N126K/L204I mutation and 5-amino-acid deletion in the V4 region of gp120 protein by MAGI assay using human HeLa Cd4/LTR-beta-galactosidase cells by MAGI assay; type: functional, organism-based
[2] = test system: Human immunodeficiency virus 1; test: Antiviral activity against enfuvirtide-resistant Human immunodeficiency virus 1 NL4-3 by MAGI assay using human HeLa Cd4/LTR-beta-galactosidase cells; type: functional, organism-based; details: Human immunodeficiency virus 1, NL4-3, HeLa
[3] = test system: Human immunodeficiency virus 1; test: Antiviral activity against enfuvirtide-resistant Human immunodeficiency virus 1 NL4-3 harboring gp41 D36G/N126K mutation by MAGI assay using human HeLa Cd4/LTR-beta-galactosidase cells; type: functional, organism-based
[4] = test system: Human immunodeficiency virus 1; test: Antiviral activity against enfuvirtide-resistant Human immunodeficiency virus 1 NL4-3 harboring gp41 D36G/N126K mutation by MAGI assay using human HeLa Cd4/LTR-beta-galactosidase cells relative to HIV1 NL4-3 gp41 D36G mutant; type: functional
[5] = test system: Human immunodeficiency virus 1; test: Antiviral activity against Human immunodeficiency virus 1 NL4-3 assessed as decrease in EC50 by MAGI assay relative to ddC; type: functional, organism-based
Outline: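 HeLa CD4/LTR-β-galactosidase (MAGI) cells were seeded at 10^4/well and infected next day with HIV-1 NL4-3 (60 MAGI U/well). They were cultured 48 h with serial drug dilutions in medium containing 5, 10, 20 or 50% FCS, with ddC as the reverse transcriptase inhibitor reference. X-gal-stained blue cells were counted. EC50 is the concentration giving 50% inhibition, determined three times independently.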

[6] = test system: Human immunodeficiency virus 1; test: Antiviral activity against enfuvirtide-resistant Human immunodeficiency virus 1 NL4-3 by MAGI assay using human HeLa Cd4/LTR-beta-galactosidase cells relative to HIV1 NL4-3 gp41 D36G mutant; type: functional
[7] = test system: Human immunodeficiency virus 1; test: as §1, with “cells relative to HIV1 NL4-3 gp41 D36G mutant” for “cells”; type: functional
[8] = test system: Human immunodeficiency virus 1; test: Antiviral activity against enfuvirtide-resistant Human immunodeficiency virus 1 NL4-3 harboring gp41 D36G/N43D mutation by MAGI assay using human HeLa Cd4/LTR-beta-galactosidase cells relative to HIV1 NL4-3 gp41 D36G mutant; type: functional
[9] = test system: Human immunodeficiency virus 1; test: Antiviral activity against enfuvirtide-resistant Human immunodeficiency virus 1 NL4-3 harboring gp41 D36G mutation by MAGI assay using human HeLa Cd4/LTR-beta-galactosidase cells; type: functional, organism-based
[10] = test system: Human immunodeficiency virus 1; test: Antiviral activity against enfuvirtide-resistant Human immunodeficiency virus 1 NL4-3 by MAGI assay using human HeLa Cd4/LTR-beta-galactosidase cells in presence fresh human serum after 2 hrs; type: functional, organism-based
[11] = test system: Human immunodeficiency virus 1; test: Antiviral activity against enfuvirtide-resistant Human immunodeficiency virus 1 NL4-3 by MAGI assay using human HeLa Cd4/LTR-beta-galactosidase cells in presence of 5 to 50% fetal calf serum; type: functional, organism-based
Outline: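 MAGI assay against HIV-1 NL4-3 run with FCS at 5, 10, 20 or 50% in the medium. HeLa CD4/LTR-β-galactosidase cells were inoculated at 60 MAGI U/well, cultured 48 h with drug, and X-gal-stained blue cells counted. Each EC50 was determined three times independently, with Student's t test.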

[12] = test system: Human immunodeficiency virus 1; test: Antiviral activity against enfuvirtide-resistant Human immunodeficiency virus 1 NL4-3 harboring gp41 D36G/N43D mutation by MAGI assay using human HeLa Cd4/LTR-beta-galactosidase cells; type: functional, organism-based
[13] = test system: Human immunodeficiency virus 1; test: Antiviral activity against enfuvirtide-resistant Human immunodeficiency virus 1 NL4-3 harboring gp41 D36G/V38A mutation by MAGI assay using human HeLa Cd4/LTR-beta-galactosidase cells; type: functional, organism-based
[14] = test system: Human immunodeficiency virus 1; test: Antiviral activity against enfuvirtide-resistant Human immunodeficiency virus 1 NL4-3 harboring gp41 D36G/N43D/S138A mutation by MAGI assay using human HeLa Cd4/LTR-beta-galactosidase cells relative to HIV1 NL4-3 gp41 D36G mutant; type: functional
[15] = test system: Human immunodeficiency virus 1; test: Antiviral activity against enfuvirtide-resistant Human immunodeficiency virus 1 NL4-3 harboring gp41 D36G/N43D/S138A mutation by MAGI assay using human HeLa Cd4/LTR-beta-galactosidase cells; type: functional, organism-based
[16] = test system: Human immunodeficiency virus 1; test: Antiviral activity against enfuvirtide-resistant Human immunodeficiency virus 1 NL4-3 harboring gp41 D36G/V38A mutation by MAGI assay using human HeLa Cd4/LTR-beta-galactosidase cells relative to HIV1 NL4-3 gp41 D36G mutant; type: functional

Row | Compound | EC50 [1] [nM] | EC50 [2] [nM] | EC50 [3] [nM] | Ratio EC50 [4] | inhibition [5] | Ratio EC50 [6] | Ratio EC50 [7] | Ratio EC50 [8] | EC50 [9] [nM] | inhibition [10] | inhibition [11] | EC50 [12] [nM] | EC50 [13] [nM] | Ratio EC50 [14] | EC50 [15] [nM] | Ratio EC50 [16]
1 | enfuvirtide | 390 | 15 | 3.4 | 1.4 | inactive | 6.3 | 163 | 20 | 2.4 | Active | inactive | 49 | 23 | 35 | 84 | 9.6
2 | H-W[Nle]EWDRKIEEYTKKIEELIKKSQEQQEKNEKELKREREREG-OH | 3 | 1.6 | 12 | 5 |  | 0.7 | 1.3 | 0.7 | 2.4 |  | Active | 1.6 | 2.2 | 0.6 | 1.5 | 0.9
3 | CC[C@H](C)[C@H](NC(=O)[C@H](CC(C)C)NC(=O)[C@H](CO)NC(=O)[C@H](Cc1cnc[nH]1)NC(=O)[C@@H](NC(=O)[C@H](CC(C)C)NC(=O)[C@H](CO)NC(=O)[C@@H](NC(=O)[C@H](Cc1ccc(O)cc1)NC(=O)[C@H](CC(N)=O)NC(=O)[C@H](CC(N)=O)NC(=O)[C@@H](NC(=O)[C@H](CCC(=O)O)NC(=O)[C@H](CCCNC(=N)N)NC(=O)[C@H](CC(=O)O)NC(=O)[C@H](Cc1c[nH]c2ccccc12)NC(=O)[C@H](CCC(=O)O)NC(=O)[C@@H](CCS)NC(=O)[C@@H](N)Cc1c[nH]c2ccccc12)[C@@H](C)CC)[C@@H](C)O)[C@@H](C)CC)C(=O)N[C@@H](CCC(=O)O)C(=O)N[C@@H](CCC(=O)O)C(=O)N[C@@H](CO)C(=O)N[C@@H](CCC(N)=O)C(=O)N[C@@H](CC(N)=O)C(=O)N[C@@H](CCC(N)=O)C(=O)N[C@@H](CCC(N)=O)C(=O)N[C@@H](CCC(=O)O)C(=O)N[C@@H](CCCCN)C(=O)N[C@@H](CC(N)=O)C(=O)N[C@@H](CCC(N)=O)C(=O)N[C@@H](CCC(=O)O)C(=O)N[C@@H](CC(C)C)C(=O)N[C@@H](CC(C)C)C(=O)O | > 1000 | 245 | 192 | 3.7 |  | 4.7 | >19 | >19 | 52 |  |  | > 1000 | 504 | >19 | > 1000 | 9.7
4 | H-WEEWDKKIEEYTKKIEELIKKSEEQQKKN-OH | 50 | 2.4 | 2.7 | 1.4 |  | 1.3 | 26 | 2.2 | 1.9 | Active | Active | 4.1 | 3 | 1.8 | 3.4 | 1.6
5 | H-WEEWDKKIEEYTKKIEELIKKS-OH | 252 | 217 | > 1000 | >1.5 |  | 0.3 | 0.4 | 0.2 | 686 |  |  | 114 | 289 | >1.5 | > 1000 | 0.4
